# Results taken from ChEMBL document CHEMBL4257442, “An insight into tetrahydro-β-carboline-tetrazole hybrids: synthesis and bioevaluation as potent antileishmanial agents” (Medchemcomm, 2017).
# pIC50: −log10 of the molar value.
# Key:
# [1] = Cytotoxicity against mouse J774A.1 cells after 2 hrs by MTT assay; assay type: cell-based, J774.A1
# Method in brief: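 Mouse macrophage J-774A.1 cells obtained from NCCS, Pune, were used for the in vitro cytotoxicity assay. CC50 is the average of three independent assays, expressed as average ± standard error.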
# [2] = test system: Leishmania donovani; test: Antileishmanial activity against Leishmania donovani MHOM/IN/80/Dd8 promastigotes harboring luciferase reporter gene after 72 hrs by Steady-Glo luminescence assay; assay type: functional, organism-based; conditions: MHOM/IN/80/Dd8, 72 h
# Method in brief: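 Extracellular promastigotes of the L. donovani WHO reference strain MHOM/IN/80/Dd8. IC50 is the concentration giving 50% inhibition of parasite growth. Values are the average of three independent assays, given as average ± standard error.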
# [3] = test system: Leishmania donovani; test: Antileishmanial activity against Leishmania donovani MHOM/IN/80/Dd8 amastigotes harboring luciferase reporter gene infected in mouse J774A.1 cells after 72 hrs by Steady-Glo luminescence assay; assay type: functional, organism-based; conditions: MHOM/IN/80/Dd8, J774.A1, 72 h
# Method in brief: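 Intracellular L. donovani amastigotes in murine macrophages, with firefly luciferase reporter expression. IC50 is the concentration giving 50% inhibition of parasite growth. Values are the average of three independent assays, given as average ± standard error.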
# [4] = Selectivity index, ratio of CC50 for mouse J774A.1 cells to IC50 for Leishmania donovani MHOM/IN/80/Dd8 amastigote forms infected in mouse J774A.1 cells; assay type: toxicity, cell-based; conditions: read-out: Ratio CC50/IC50
# Method in brief: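 SI was calculated as the cytotoxicity CC50 in J-774A.1 cells divided by the anti-amastigote IC50. The amastigote assay used murine macrophages expressing a firefly luciferase reporter, infected with intracellular L. donovani. Each IC50 and CC50 is the average of three independent assays.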
# [5] = test system: Leishmania donovani; test: Antileishmanial activity against Leishmania donovani MHOM/IN/80/Dd8 amastigotes infected in golden hamsters assessed as inhibition of splenic parasite burden at 50 mg/kg, ip for 5 consecutive days initiated after 2 days of biopsy and measured on day 7 post last dose by Giemsa staining-based assay relative to control; assay type: functional; conditions: MHOM/IN/80/Dd8, ip
# Method in brief: (§1)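 Golden hamster model infected with L. donovani. Treatment was 50 mg kg–1 given intraperitoneally for 5 consecutive days. Read-out was % inhibition of splenic parasite burden.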
# [6] = test system: Leishmania donovani; test: Antileishmanial activity against Leishmania donovani MHOM/IN/80/Dd8 amastigotes infected in golden hamsters assessed as inhibition of splenic parasite burden at 50 mg/kg, ip for 5 consecutive days initiated after 2 days of biopsy and measured on day 28 post last dose by Giemsa staining-based assay relative to control; assay type: functional; conditions: MHOM/IN/80/Dd8, ip; method in brief: as §1
# [7] = test system: Leishmania donovani; test: Antileishmanial activity against Leishmania donovani MHOM/IN/80/Dd8 amastigotes infected in golden hamsters assessed as inhibition of splenic parasite burden at 100 mg/kg, po for 5 consecutive days initiated after 2 days of biopsy and measured on day 7 post last dose by Giemsa staining-based assay relative to control; assay type: functional; conditions: MHOM/IN/80/Dd8, po
# [8] = test system: Leishmania donovani; test: Antileishmanial activity against Leishmania donovani MHOM/IN/80/Dd8 amastigotes infected in golden hamsters assessed as inhibition of splenic parasite burden at 100 mg/kg, po for 5 consecutive days initiated after 2 days of biopsy and measured on day 28 post last dose by Giemsa staining-based assay relative to control; assay type: functional; conditions: MHOM/IN/80/Dd8, po
# [9] = Cmax in golden Syrian hamster at 50 mg/kg, po measured up to 24 hrs by LC-MS/MS analysis; assay type: ADME, organism-based, Mesocricetus auratus; design: dose 50 mg/kg, route oral; conditions: in vivo
# Method in brief: (§2)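 Single oral 50 mg kg–1 dose given to golden Syrian hamsters (n = 5). Compound quantified in serum over time up to 24 h by validated LC-MS/MS with electrospray ionization. Parameters came from non-compartmental analysis of the mean serum concentration–time profile and are reported as mean ± SEM of five animals.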
# [10] = Tmax in golden Syrian hamster at 50 mg/kg, po measured up to 24 hrs by LC-MS/MS analysis; assay type: ADME, organism-based, Mesocricetus auratus; conditions: in vivo; method in brief: as §2
# [11] = AUClast in golden Syrian hamster at 50 mg/kg, po measured up to 24 hrs by LC-MS/MS analysis; assay type: ADME, organism-based, Mesocricetus auratus; design: time < 24 hr, dose 50 mg/kg, route oral; conditions: in vivo; method in brief: as §2
# [12] = MRT in golden Syrian hamster at 50 mg/kg, po measured up to 24 hrs by LC-MS/MS analysis; assay type: ADME, organism-based, Mesocricetus auratus; conditions: in vivo; method in brief: as §2
# [13] = Apparent oral clearance in golden Syrian hamster at 50 mg/kg measured up to 24 hrs by LC-MS/MS analysis; assay type: ADME, organism-based, Mesocricetus auratus; conditions: in vivo; method in brief: as §2
# [14] = Apparent oral volume of distribution in golden Syrian hamster at 50 mg/kg measured up to 24 hrs by LC-MS/MS analysis; assay type: ADME, organism-based, Mesocricetus auratus; conditions: in vivo; method in brief: as §2
# [15] = test system: Leishmania donovani; test: Antileishmanial activity against Leishmania donovani MHOM/IN/80/Dd8 amastigotes infected in golden hamsters assessed as inhibition of splenic parasite burden at 30 mg/kg, po for 5 consecutive days initiated after 2 days of biopsy and measured on day 7 post last dose by Giemsa staining-based assay relative to control; assay type: functional; conditions: MHOM/IN/80/Dd8, po
Compound,CC50 at 2 h [1] [µM],pIC50 [2],pIC50 [3],selectivity ratio [4],other results
CC(C)(C)n1nnnc1C(c1ccc(C#N)cc1)N1CCc2c([nH]c3ccccc23)C1 (configuration not stated),150,5.55,4.79,9,–
Fc1ccc(C(c2nnnn2C2CCCCC2)N2CCc3c([nH]c4ccccc34)C2)cc1 (configuration not stated),–,4.84,≤ 4.60,–,–
COc1ccc(C(c2nnnn2C2CCCCC2)N2CCc3c([nH]c4ccccc34)C2)cc1 (configuration not stated),–,4.69,≤ 4.30,–,–
CC(C)(C)n1nnnc1C(c1ccc([N+](=O)[O-])cc1)N1CCc2c([nH]c3ccccc23)C1 (configuration not stated),140,6.23,5.42,37,inhibition in vivo at 50 mg/kg [5]: 20.4%; inhibition in vivo at 50 mg/kg [6]: 19.6%
COc1cc(C(c2nnnn2C(C)(C)C)N2CCc3c([nH]c4ccccc34)C2)cc(OC)c1OC (configuration not stated),–,4.63,≤ 4.30,–,–
Brc1ccc(C(c2nnnn2C2CCCCC2)N2CCc3c([nH]c4ccccc34)C2)cc1 (configuration not stated),–,4.78,≤ 4.30,–,–
CC(C)(C)n1nnnc1C(c1ccc(Cl)cc1)N1CCc2c([nH]c3ccccc23)C1 (configuration not stated),37,5.46,4.85,2,–
Clc1ccc(C(c2nnnn2C2CCCCC2)N2CCc3c([nH]c4ccccc34)C2)cc1 (configuration not stated),35.5,5.54,5.68,17,–
CC(C)(C)n1nnnc1C(c1ccc(F)cc1)N1CCc2c([nH]c3ccccc23)C1 (configuration not stated),48.8,5.57,4.76,3,–
COc1cc(C(c2nnnn2C2CCCCC2)N2CCc3c([nH]c4ccccc34)C2)cc(OC)c1OC (configuration not stated),36,5.55,5.80,23,inhibition in vivo at 50 mg/kg [5]: 75%; inhibition in vivo at 50 mg/kg [6]: 88.9%; inhibition in vivo at 100 mg/kg [7]: 50.9%; inhibition in vivo at 100 mg/kg [8]: 77.5%; Cmax [9]: 76.2 to 83.5 ng/mL; Tmax [10]: 1.6 to 8 h; AUC(0-t) at 24 h [11]: 844 ng·h/mL; MRT [12]: 10.2 h; CL/F [13]: 720 mL/min/kg; Vd/F [14]: 652 L/kg
CC(C)(C)n1nnnc1C(c1cccc([N+](=O)[O-])c1)N1CCc2c([nH]c3ccccc23)C1 (configuration not stated),150,5.31,5.41,39,inhibition in vivo at 50 mg/kg [5]: 4.83%; inhibition in vivo at 50 mg/kg [6]: 2.92%
N#Cc1ccc(C(c2nnnn2C2CCCCC2)N2CCc3c([nH]c4ccccc34)C2)cc1 (configuration not stated),–,≤ 4.00,≤ 4.30,–,–
COc1ccc(C(c2nnnn2C(C)(C)C)N2CCc3c([nH]c4ccccc34)C2)cc1 (configuration not stated),42,5.94,5.36,10,–
O=[N+]([O-])c1ccc(C(c2nnnn2C2CCCCC2)N2CCc3c([nH]c4ccccc34)C2)cc1 (configuration not stated),–,4.51,≤ 4.30,–,–
COc1ccc(C(c2nnnn2C(C)(C)C)N2CCc3c([nH]c4ccccc34)C2)cc1OC (configuration not stated),138,5.24,4.80,8,–
Clc1ccccc1C(c1nnnn1C1CCCCC1)N1CCc2c([nH]c3ccccc23)C1 (configuration not stated),–,≤ 4.00,≤ 4.30,–,–
CC(C)c1ccc(C(c2nnnn2C(C)(C)C)N2CCc3c([nH]c4ccccc34)C2)cc1 (configuration not stated),130,5.45,4.75,7,–
CC(C)(C)n1nnnc1C(c1ccccc1)N1CCc2c([nH]c3ccccc23)C1 (configuration not stated),146,5.39,5.27,27,inhibition in vivo at 50 mg/kg [5]: 4.05%; inhibition in vivo at 50 mg/kg [6]: 3.79%
COc1ccc(C(c2nnnn2C2CCCCC2)N2CCc3c([nH]c4ccccc34)C2)cc1OC (configuration not stated),41.9,5.92,5.48,13,–
CC(C)(C)n1nnnc1C(c1ccc(Br)cc1)N1CCc2c([nH]c3ccccc23)C1 (configuration not stated),144,5.80,5.42,38,inhibition in vivo at 50 mg/kg [5]: 33.7%; inhibition in vivo at 50 mg/kg [6]: 53.1%
CCCCCCCCCCCCCCCCOP(=O)([O-])OCC[N+](C)(C)C [MILTEFOSINE],12.4,–,–,1.48,inhibition in vivo at 30 mg/kg [15]: 98.1%
